# Calls of active or inactive are those of the source. The calls are words filed in the database; no cut-off is given here.
# How the values were obtained:
# A549 [1] = test: Induction of apoptosis in human A549 cells assessed as DNA fragmentation at 2 uM after 48 hrs by agarose gel electrophoresis; assay type: functional, cell-based
# Outline: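 A549 cells (1×10^6) seeded in six-well plates for 24 h, then exposed to 2 µM compound or roscovitine for 48 h and pelleted. Lysate treated with SDS and RNase-A (2 h, 56 °C), then proteinase K (2 h, 37 °C). DNA precipitated with ammonium acetate/cold ethanol, dissolved in TE, and laddering resolved on 2% agarose gel against a 50 bp marker.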
# A549 [2] = test: Induction of apoptosis in human A549 cells assessed as activation of caspase-3 at 1 to 2 uM after 48 hrs by ELISA relative to control; assay type: functional, cell-based
# Outline: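 A549 lung cancer cells exposed to 1 and 2 µM compound for 48 h, with roscovitine as positive control. Pellets lysed for 15 min, and supernatant caspase-3 activity read by a commercial colorimetric kit relative to untreated control. Values are mean ± SD of two experiments run in triplicate.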
# A549 [3] = test: Induction of apoptosis in human A549 cells assessed as formation of apoptotic bodies at 2 uM after 48 hrs by Hoechst staining assay; assay type: functional, cell-based
# Outline: (§1)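 A549 cells (10,000 per 18-mm coverslip) grown 24 h, then given 2 µM compound for 48 h, with 0.001% DMSO vehicle and roscovitine controls. Hoechst 33258 (0.5 mg/mL) in 4% paraformaldehyde was added for 30 min. Randomly chosen fields were imaged by fluorescence microscopy and apoptotic cells scored manually by cytoplasmic condensation, apoptotic bodies and nuclear fragmentation.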
# A549 [4] = test: Induction of apoptosis in human A549 cells assessed as nuclear fragmentation at 2 uM after 48 hrs by Hoechst staining assay; assay type: functional, cell-based; outline: as §1
# A549 [5] = test: Induction of apoptosis in human A549 cells assessed as cytoplasmic condensation at 2 uM after 48 hrs by Hoechst staining assay; assay type: functional, cell-based; outline: as §1
# A549 [6] = test: Induction of apoptosis in human A549 cells assessed as reduction of Cdk1 expression at 2 uM after 48 hrs by Western blot analysis; assay type: functional, cell-based
# Outline: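 5×10^5 A549 cells grown 24 h, then treated with 2 µM compound for 48 h. Lysis in ice-cold RIPA with protease inhibitors, protein by Bradford, 50 µg per lane on 12% SDS-PAGE, PVDF transfer. Probed overnight at 4 °C with mouse monoclonal anti-Cdk1, β-actin as loading control, chemiluminescent detection.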
# A549 [7] = test: Cell cycle arrest at human A549 cells assessed as accumulation at G2/M phase at 1 uM after 48 hrs by propidium iodide-staining-based FACS flow cytometric analysis (reference value: 13.17%); assay type: functional
# A549 [8] = test: Cell cycle arrest at human A549 cells assessed as accumulation at G2/M phase at 2 uM after 48 hrs by propidium iodide-staining-based FACS flow cytometric analysis (reference value: 13.17%); assay type: functional
# A549 [9] = test: Cell cycle arrest at human A549 cells assessed as accumulation at S phase at 1 uM after 48 hrs by propidium iodide-staining-based FACS flow cytometric analysis (reference value: 4.48%); assay type: functional
# A549 [10] = test: Cell cycle arrest at human A549 cells assessed as accumulation at S phase at 2 uM after 48 hrs by propidium iodide-staining-based FACS flow cytometric analysis (reference value: 4.48%); assay type: functional
# A549 [11] = test: Cell cycle arrest at human A549 cells assessed as accumulation at G0/G1 phase at 1 uM after 48 hrs by propidium iodide-staining-based FACS flow cytometric analysis (reference value: 81.33%); assay type: functional
# MDA-MB-468 = test: Cytotoxicity against human MDA-MB-468 cells after 48 hrs by MTT assay; assay type: functional; conditions: MDA-MB-468, 48 h
# T47D = test: Cytotoxicity against human T47D cells after 48 hrs by MTT assay; assay type: functional
# Hs-578T = test: Cytotoxicity against human Hs578T cells after 48 hrs by MTT assay; assay type: functional
# MCF7 = test: Cytotoxicity against human MCF7 cells after 48 hrs by MTT assay; assay type: functional, cell-based; conditions: MCF7, 48 h
# Outline: (§2)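 MTT assay: […] were plated in DMEM with 10% FBS and incubated for 24 h at 37 °C under CO2. Compounds diluted in culture medium were added alongside a vehicle control for 48 h. MTT (10 µl of a 5 mg/ml stock) was added for a further 4 h. The supernatant was then removed, the formazan dissolved in DMSO, and absorbance read at 540 nm. IC50 was derived.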
# DU-145 = test: Cytotoxicity against human DU145 cells after 48 hrs by MTT assay; assay type: functional, cell-based; conditions: DU-145, 48 h; outline: as §2
# TK-10 = test: Cytotoxicity against human TK10 cells after 48 hrs by MTT assay; assay type: functional; conditions: TK-10, 48 h
# RXF 393 = test: Cytotoxicity against human RXF393 cells after 48 hrs by MTT assay; assay type: functional; conditions: RXF 393, 48 h
# ACHN = test: Cytotoxicity against human ACHN cells after 48 hrs by MTT assay; assay type: functional, cell-based; outline: as §2
# 786-0 = test: Cytotoxicity against human 786-0 cells after 48 hrs by MTT assay; assay type: functional; conditions: 786-0, 48 h
# SK-OV-3 = test: Cytotoxicity against human SKOV3 cells after 48 hrs by MTT assay; assay type: functional; conditions: SK-OV-3, 48 h
# OVCAR-8 = test: Cytotoxicity against human OVCAR8 cells after 48 hrs by MTT assay; assay type: functional; conditions: OVCAR-8, 48 h
# UACC-62 = test: Cytotoxicity against human UACC62 cells after 48 hrs by MTT assay; assay type: functional; conditions: UACC-62, 48 h
# IGROV-1 = test: Cytotoxicity against human IGROV1 cells after 48 hrs by MTT assay; assay type: functional; conditions: IGROV-1, 48 h
# SK-MEL-2 = test: Cytotoxicity against human SK-MEL-2 cells after 48 hrs by MTT assay; assay type: functional; conditions: SK-MEL-2, 48 h
# Malme-3M = test: Cytotoxicity against human MALME-3M cells after 48 hrs by MTT assay; assay type: functional
# U-251 = test: Cytotoxicity against human U251 cells after 48 hrs by MTT assay; assay type: functional; conditions: U-251, 48 h
# SF-539 = test: Cytotoxicity against human SF539 cells after 48 hrs by MTT assay; assay type: functional; conditions: SF-539, 48 h
# SF-295 = test: Cytotoxicity against human SF295 cells after 48 hrs by MTT assay; assay type: functional; conditions: SF-295, 48 h
# SF-268 = test: Cytotoxicity against human SF268 cells after 48 hrs by MTT assay; assay type: functional; conditions: SF-268, 48 h
# NCI-H522 = test: Cytotoxicity against human NCI-H522 cells after 48 hrs by MTT assay; assay type: functional; conditions: NCI-H522, 48 h
# HOP-92 = test: Cytotoxicity against human HOP92 cells after 48 hrs by MTT assay; assay type: functional; conditions: HOP-92, 48 h
# HOP-62 = test: Cytotoxicity against human HOP62 cells after 48 hrs by MTT assay; assay type: functional; conditions: HOP-62, 48 h
# [12] = Cytotoxicity against human EKVX cells after 48 hrs by MTT assay; assay type: functional
# A549 [13] = test: Cytotoxicity against human A549 cells after 48 hrs by MTT assay; assay type: functional, cell-based; conditions: A549, 48 h; outline: as §2
# SR = test: Cytotoxicity against human SR cells after 48 hrs by MTT assay; assay type: functional
# K562 = test: Cytotoxicity against human K562 cells after 48 hrs by MTT assay; assay type: functional; conditions: K562, 48 h
structure (smiles),measurement,setting,value
O=C(Nc1nc2ccccc2s1)c1cc(-c2ccc(F)cc2)n2nc(-c3ccccc3)cc2n1,Activity,A549 [1],Active
same,Activity,A549 [2],Active
same,Activity,A549 [3],Active
same,Activity,A549 [4],Active
same,Activity,A549 [5],Active
same,Activity,A549 [6],Active
same,Activity,A549 [7],44.54%
same,Activity,A549 [8],64.7%
same,Activity,A549 [9],6.1%
same,Activity,A549 [10],6.8%
same,Activity,A549 [11],35.34%
same,GI50,MDA-MB-468,5.1 µM
same,GI50,T47D,3.3 µM
same,GI50,Hs-578T,2.2 µM
same,GI50,MCF7,5.2 µM
same,IC50,MCF7,2.29 µM
same,GI50,DU-145,4.9 µM
same,IC50,DU-145,2.08 µM
same,GI50,TK-10,2.4 µM
same,GI50,RXF 393,2.5 µM
same,GI50,ACHN,2.2 µM
same,IC50,ACHN,3.46 µM
same,GI50,786-0,2.1 µM
same,GI50,SK-OV-3,2.3 µM
same,GI50,OVCAR-8,2.1 µM
same,GI50,UACC-62,3.7 µM
same,GI50,IGROV-1,4.3 µM
same,GI50,SK-MEL-2,3.1 µM
same,GI50,Malme-3M,3.7 µM
same,GI50,U-251,2 µM
same,GI50,SF-539,2.6 µM
same,GI50,SF-295,4.1 µM
same,GI50,SF-268,3.8 µM
same,GI50,NCI-H522,2.5 µM
same,GI50,HOP-92,1.6 µM
same,GI50,HOP-62,2.2 µM
same,GI50,[12],6.6 µM
same,GI50,A549 [13],2.7 µM
same,IC50,A549 [13],1.94 µM
same,GI50,SR,3.9 µM
same,GI50,K562,4.2 µM
COc1cc(-c2cc(C(=O)Nc3nc4ccccc4s3)nc3cc(-c4ccccc4)nn23)cc(OC)c1OC,Activity,A549 [1],Active
same,Activity,A549 [2],Active
same,Activity,A549 [3],Active
same,Activity,A549 [4],Active
same,Activity,A549 [5],Active
same,Activity,A549 [6],Active
same,Activity,A549 [7],40.05%
same,Activity,A549 [8],52.45%
same,Activity,A549 [9],5.9%
same,Activity,A549 [10],6.32%
same,Activity,A549 [11],42.29%
same,GI50,MDA-MB-468,13.9 µM
same,GI50,T47D,21.4 µM
same,GI50,Hs-578T,4.7 µM
same,GI50,MCF7,22.4 µM
same,IC50,MCF7,2.88 µM
same,GI50,DU-145,65 µM
same,IC50,DU-145,3.16 µM
same,GI50,TK-10,11.9 µM
same,GI50,RXF 393,6.2 µM
same,GI50,ACHN,45.7 µM
same,IC50,ACHN,4.36 µM
same,GI50,786-0,2.5 µM
same,GI50,SK-OV-3,12.5 µM
same,GI50,OVCAR-8,5.3 µM
same,GI50,UACC-62,14.4 µM
same,GI50,IGROV-1,56 µM
same,GI50,SK-MEL-2,11.2 µM
same,GI50,Malme-3M,12 µM
same,GI50,U-251,5.1 µM
same,GI50,SF-539,1.3 µM
same,GI50,SF-295,10.6 µM
same,GI50,SF-268,4.5 µM
same,GI50,NCI-H522,1.9 µM
same,GI50,HOP-92,0.7 µM
same,GI50,HOP-62,9.8 µM
same,GI50,[12],42 µM
same,IC50,A549 [13],2.01 µM
same,GI50,SR,19.7 µM
same,GI50,K562,25 µM
